bIAP inhibitor: bovine intestinal alkaline phosphatase inhibitors, primary screen, selectivity assay for TNAP inhibitor project, biochemical, bovine IAP, CDP-star luminescence; alkaline phosphatase, intestinal [Bos taurus]; purified bovine IAP, 30 min; inhibition, % at 20 µM; 190,000 tested, under 10 active; AID 1019, 2008;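 active = over 50% inhibition of intestinal alkaline phosphatase at 20 µM in the single-dose screen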
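System: Purified bovine intestinal alkaline phosphatase (IAP) enzyme | Input: IAP diluted 1/65,000,000 in the well | Also added: CDP-star chemiluminescent phosphatase substrate, 30 µM final | Dosing: 20 µM single dose | Times: Enzyme reaction for 30 min at room temperature | Detection: Luminescence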
mIAP inh: inhibitors of mouse IAP, primary screen, biochemical, luminescence, uHTS; purified mouse IAP, CDP-Star luminescence, 30 min; inhibition, % at 10 µM; 330,000 compounds, 0.2% hits;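 active = inhibition of at least 40% at 10 µM in the primary screen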;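 note: plate controls were DMSO with enzyme for no effect and no enzyme wells for full effect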
hIAP block: human IAP inhibitors, primary screen, biochemical, luminescence, uHTS; purified IAP, CDP-Star luminescence, 30 min; inhibition, % at 10 µM; 330,000 compounds, 0.12% hits;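 active = inhibition reaching a set limit with compound at 10 µM in the primary screen, cut at about 35% in these data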;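 note: plate controls were DMSO wells with enzyme for no effect and no-enzyme buffer wells for full effect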
Target sequence (P09923 whole entry, looked up): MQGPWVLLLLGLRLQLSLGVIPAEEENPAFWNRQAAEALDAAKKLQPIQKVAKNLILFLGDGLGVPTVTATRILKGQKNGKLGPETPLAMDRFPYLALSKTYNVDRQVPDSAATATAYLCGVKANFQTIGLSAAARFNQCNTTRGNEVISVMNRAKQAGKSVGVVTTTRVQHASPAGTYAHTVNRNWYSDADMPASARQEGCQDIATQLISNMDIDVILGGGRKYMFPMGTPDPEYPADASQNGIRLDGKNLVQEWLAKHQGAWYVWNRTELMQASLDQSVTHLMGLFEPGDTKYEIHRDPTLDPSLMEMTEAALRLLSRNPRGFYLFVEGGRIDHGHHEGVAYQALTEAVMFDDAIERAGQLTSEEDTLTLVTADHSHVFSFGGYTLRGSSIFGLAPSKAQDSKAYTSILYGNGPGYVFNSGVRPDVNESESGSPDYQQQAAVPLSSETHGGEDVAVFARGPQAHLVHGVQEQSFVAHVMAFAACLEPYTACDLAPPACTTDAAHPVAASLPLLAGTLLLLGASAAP
hIAP activ: human IAP activators, primary screen, biochemical, luminescence, uHTS. AID 2524, 2010. 330,000 compounds, 0.16% hits. activation factor at 10 µM. purified human IAP, CDP-Star luminescence, 30 min; stronger effect = higher value; 1 = vehicle-only enzyme, 0 = enzyme-free background. Intestinal-type alkaline phosphatase (Homo sapiens), P09923;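 active = activation factor of the enzyme at least 2-fold when tested at 20 µM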
bIAP act: bovine intestinal alkaline phosphatase activators, primary screen, biochemical, bovine IAP, CDP-star luminescence. alkaline phosphatase, intestinal [Bos taurus]. activation factor at 20 µM. 200,000 compounds, 0.17% hits. purified bovine IAP, 30 min; stronger effect = higher value; fold of DMSO-control signal, blank-subtracted;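 active = activation factor of 2 or more at 20 µM, a signal rise over negative controls twice the positive control's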
mIAP act: activators of mouse IAP, primary screen, biochemical, luminescence, uHTS. intestinal alkaline phosphatase [Mus musculus]. muIAP, CDP-Star luminescence, 30 min; stronger effect = higher value; 1 = vehicle-only enzyme signal, 0 = enzyme-free wells. activation factor at 10 µM. 330,000 compounds, 0.24% hits. AID 2805, 2010;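 active = activation factor of at least 2 at 20 µM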
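Assay system: mouse IAP enzyme / Compound: DMSO-dissolved test compounds / Timing: 30 min, room temperature / Measured by: luminescence from enzymatic CDP-Star hydrolysis / Control set: DMSO-only wells, enzyme-free buffer wells as negative control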
hIAP act conf: human IAP activators, confirmation, biochemical, luminescence, single concentration, uHTS hits; purified IAP, CDP-Star luminescence, 30 min; stronger effect = lower value; shares compounds with hIAP activ; 880 compounds, 10% hits; activation (%Activity, negative = activation), % at 8.3 µM;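 active = at least twofold enzyme activation in any of six single-dose repeats, which the averaged readout prints as negative percent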
mIAP inh conf: inhibitors of mouse IAP, confirmation, biochemical, luminescence, single concentration | shares compounds with mIAP inh | purified mouse IAP, CDP-Star luminescence, 30 min | inhibition, % at 10 µM | 11,000 compounds, 4.7% hits;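 active = inhibition of at least 40% at 10 µM in either of the two replicates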;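 note: plate controls were DMSO wells with enzyme for no effect and buffer wells lacking enzyme for full effect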
An asterisk follows results filed as active; / = no result shown. A selection: hits, their analogues and other compounds. The true share with any hit is near 0.72%.

SMILES | bIAP inhibitor | mIAP inh | hIAP block | hIAP activ | bIAP act | mIAP act | hIAP act conf | others
COc1ccc(C(=O)NNC2=Nc3cccc4cccc2c34)cc1 | -19 | 25 | -34 | 1.3 | 1.2 | 0.75 | /
CCOc1cccc2sc(Nc3nc4ccc(NC(C)=O)cc4s3)nc12 | -14 | -39 | -108 | 2.1* | 1.1 | 1.4 | 9
Cc1ccc(C(=O)NC(=S)NNC(=O)c2ccccc2O)cc1 | / | 30 | -139 | 2.4* | / | 0.7 | 18
CC(=O)Oc1ccc(C(=O)Nc2cccc3c2CCCC3)cc1 | / | -4 | 7 | 0.93 | / | 1 | /
Cn1ncc2c1ncn1nc(CCc3ccccc3)nc21 | 29 | 8 | 39* | 0.61 | 0.7 | 0.92 | -18
N#Cc1c(N)sc2c1CCCCCC2 | 35 | 0 | -6 | 1.1 | 0.6 | 0.99 | /
CCC(C)c1ccc(C(C)NC(=S)NC2CCCCC2)cc1 (stereo not given) | / | -370 | -256 | 3.6* | / | 4.7* | -72
O=C(c1ccco1)N1CCN(Cc2nc3ccccc3[nH]2)CC1 | / | 2 | 11 | 0.89 | / | 0.98 | /
CCCn1c(N/N=C\C=C\c2ccccc2)nc2c1c(=O)[nH]c(=O)n2C | -44 | 12 | -123 | 2.2* | 1.4 | 0.88 | 2
O=C(COc1ccccc1C(=O)N/N=C\c1ccc(O)c(O)c1)N/N=C/c1ccc(O)c(O)c1 | 49 | 73* | 58* | 0.42 | 0.5 | 0.27 | 3 | mIAP inh conf=82*
Cc1ccc(NCc2ccc([N+](=O)[O-])s2)cc1 | / | 6 | 37* | 0.63 | / | 0.94 | 26
COc1ccccc1CC(=O)N(Cc1ccccc1)c1ccc(C)cc1 | / | -2 | -20 | 1.2 | / | 1 | /
CC(C)Cc1ccc(CN2CCC(n3nccc3NC(=O)C3CCCC3)CC2)cc1 | / | -143 | -232 | 3.3* | / | 2.4* | 5 | mIAP inh conf=-98
CN(C)CC(CCCCC(CN(C)C)C(=O)c1ccccc1)C(=O)c1ccccc1 (stereo not given) | / | 2 | 1 | 0.99 | / | 0.98 | /
Cc1ccc2oc(C(=O)Nc3nonc3C)c(C)c2c1 | / | -4 | 38* | 0.62 | / | 1 | -20
CC(C)CCN1CCN(Cc2ccc(Sc3nncn3C)o2)CC1CCO (stereo not given) | -19 | -2 | 1 | 0.99 | 1.2 | 1 | /
CS(=O)(=O)N1CCN(C(=O)c2cc(-c3ccncc3)nc3ccc(Cl)cc23)CC1 | -2 | 1 | -145 | 2.5* | 1 | 0.99 | 8
Cc1ccc(-n2c(-c3ccc(Cl)cc3)n[nH]c2=S)c(C)c1 | / | 4 | 11 | 0.89 | / | 0.96 | /
Cc1ccc(C)c(CN2CCC(n3nccc3NC(=O)CCCc3ccccc3)CC2)c1 | / | -138 | -164 | 2.6* | / | 2.4* | -61 | mIAP inh conf=-131
O=C(NC1=NCCS1)C1CC2CCC1C2 (stereo not given) | -3 | 5 | -12 | 1.1 | 1 | 0.95 | /
Cc1ccc(NC(=S)N2CCN(C(=O)C3CCCO3)CC2)cc1 (stereo not given) | 5 | -2 | 1 | 0.99 | 1 | 1 | /
CN(C)S(=O)(=O)c1cccc(NC(=S)NNC(=O)c2cc3ccccc3cc2O)c1 | / | 10 | -165 | 2.6* | / | 0.9 | 72
O=C(Cc1cccc(NC(=O)C2CCN(C(=O)C3CCCCC3)CC2)c1)Nc1cccc(C(=O)N2CCCC2)c1 | / | -14 | 8 | 0.92 | / | 1.1 | /
CCCCCCN1C=CC(=C/C=C(\C#N)C(=O)OCC)C=C1 | 42 | 36 | 44* | 0.56 | 0.6 | 0.64 | -27
CCOc1ccc(C(C)NC(=S)NC2CCCCC2)cc1 (stereo not given) | 16 | -76 | -23 | 1.2 | 0.8 | 1.8 | /
SMILES | bIAP inhibitor | mIAP inh | hIAP block | hIAP activ | bIAP act | mIAP act | hIAP act conf | others
C#CCOc1ccc(/C=C2/C(=O)ON=C2C)cc1Cl | / | -3 | -3 | 1 | / | 1 | /
Cc1ccc(-c2cc(C(=O)N3CCc4ccccc4C3)[nH]n2)cc1C | / | -44 | -149 | 2.5* | / | 1.4 | 6
Cc1ccc(NC2=NC3(CCCC3)N=C(N)N2)c(C)c1 | -10 | -3 | -7 | 1.1 | 1.1 | 1 | /
N#C/C(=C\c1ccc(N2CCCC2)c([N+](=O)[O-])c1)c1nc2ccccc2[nH]1 | 21 | 12 | 35* | 0.65 | 0.8 | 0.88 | -1
CNc1nnc(-c2cc3ccccc3oc2=O)s1 | / | 58* | 73* | 0.27 | 0.1 | 0.42 | 33 | mIAP inh conf=66*
Cc1ncoc1C(=O)Nc1ccc2c(c1)OCCO2 | 5 | 8 | 16 | 0.84 | 0.9 | 0.92 | /
CCOC(=O)c1sc(NC(=O)CSc2n[nH]c(-c3ccc(Cl)cc3Cl)n2)c(C#N)c1C | 13 | 32 | 69* | 0.31 | 0.9 | 0.68 | -1
C#CCOCCOCCOCCNc1nc(N2CCN(C(=O)CCCCCCCCCCNC(=O)Cn3cc(CCCCCN)nn3)CC2)nc(N2CCN(C(=O)CCCCCCCCCCNC(=O)[C@@H]([C@H](C)O)n3cc(C)nn3)CC2)n1 | / | -35 | 2 | 0.98 | / | 1.3 | /
CCn1cc(/C=C(\NC(=O)c2ccc(OC)c(OC)c2)C(=O)NCCCN2CCOCC2)c2ccccc21 | / | -2 | -5 | 1.1 | / | 1 | /
COc1cc(NC(=O)NCC2CCN(Cc3ccccc3C)CC2)cc(OC)c1OC | / | -253 | -141 | 2.4* | / | 3.5* | 30 | mIAP inh conf=-190
CCCc1cc(=O)[nH]c(SCC(=O)Nc2c(C)n(C)n(-c3ccccc3)c2=O)n1 | / | 4 | -2 | 1 | / | 0.96 | /
O=C(CCCc1ccccc1)Nc1ccnn1C1CCN(Cc2ccc(Cl)cc2)CC1 | / | -150 | -195 | 2.9* | / | 2.5* | -2 | mIAP inh conf=-118
COC(=O)Cc1ccc(NC(=S)NCCSc2ccc(C)cc2)cc1 | 18 | -69 | 1 | 0.99 | 0.8 | 1.7 | /
COc1cc(/C=C(\C#N)C(=O)c2ccc(O)c(O)c2)cc(I)c1O | / | 83* | 51* | 0.49 | / | 0.17 | 40 | mIAP inh conf=83*
CC[n+]1c(/C=C/c2c[nH]c3ccccc23)ccc2cc(C)ccc21 | 30 | 31 | 36* | 0.64 | 0.7 | 0.69 | -86*
CCNC(=O)Nc1ccccc1C(=O)OC | -2 | -5 | -19 | 1.2 | 1 | 1.1 | /
